Data published in ChEMBL document CHEMBL5653631, “A Potent and Selective ULK1 Inhibitor Suppresses Autophagy and Sensitizes Cancer Cells to Nutrient Stress” (iScience, 2018).

Columns and labels:
[1] = molecular target: Cyclin-dependent kinase 12 (Homo sapiens) (UniProt Q9NYV4); experiment: Inhibition of human recombinant CRK7 at 15 nM related to control ULK1
[2] = molecular target: T1, Inhibitor of nuclear factor kappa-B kinase subunit alpha (Homo sapiens) (UniProt O15111); experiment: Inhibition of human recombinant IKKa at 40 nM related to control ULK1
T1 sequence (whole entry): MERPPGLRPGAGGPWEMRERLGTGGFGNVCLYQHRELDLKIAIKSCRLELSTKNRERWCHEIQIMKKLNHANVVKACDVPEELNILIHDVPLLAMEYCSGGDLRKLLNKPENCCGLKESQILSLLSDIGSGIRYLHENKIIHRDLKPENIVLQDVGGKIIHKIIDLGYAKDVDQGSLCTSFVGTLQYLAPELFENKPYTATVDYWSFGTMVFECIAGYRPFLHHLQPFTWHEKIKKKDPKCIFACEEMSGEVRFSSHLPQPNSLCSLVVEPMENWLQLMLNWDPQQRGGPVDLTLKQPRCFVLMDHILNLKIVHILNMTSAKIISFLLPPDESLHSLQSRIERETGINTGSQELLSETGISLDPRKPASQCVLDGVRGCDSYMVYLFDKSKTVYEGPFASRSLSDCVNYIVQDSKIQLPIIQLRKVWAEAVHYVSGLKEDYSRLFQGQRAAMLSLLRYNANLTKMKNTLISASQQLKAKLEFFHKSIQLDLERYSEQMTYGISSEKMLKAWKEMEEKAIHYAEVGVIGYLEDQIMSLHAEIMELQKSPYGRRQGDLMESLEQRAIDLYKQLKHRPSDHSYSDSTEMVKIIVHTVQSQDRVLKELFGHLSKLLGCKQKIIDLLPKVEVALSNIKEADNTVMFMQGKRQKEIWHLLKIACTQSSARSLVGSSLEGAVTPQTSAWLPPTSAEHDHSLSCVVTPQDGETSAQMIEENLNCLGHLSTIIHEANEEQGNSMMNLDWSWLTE

[3] = molecular target: Angiopoietin-1 receptor (Homo sapiens) (UniProt Q02763); experiment: Inhibition of human recombinant Tie2 at 40 nM in presence of ATP by radiometric assay relative to control
Sequence of Angiopoietin-1 receptor (Homo sapiens) (Q02763 whole entry): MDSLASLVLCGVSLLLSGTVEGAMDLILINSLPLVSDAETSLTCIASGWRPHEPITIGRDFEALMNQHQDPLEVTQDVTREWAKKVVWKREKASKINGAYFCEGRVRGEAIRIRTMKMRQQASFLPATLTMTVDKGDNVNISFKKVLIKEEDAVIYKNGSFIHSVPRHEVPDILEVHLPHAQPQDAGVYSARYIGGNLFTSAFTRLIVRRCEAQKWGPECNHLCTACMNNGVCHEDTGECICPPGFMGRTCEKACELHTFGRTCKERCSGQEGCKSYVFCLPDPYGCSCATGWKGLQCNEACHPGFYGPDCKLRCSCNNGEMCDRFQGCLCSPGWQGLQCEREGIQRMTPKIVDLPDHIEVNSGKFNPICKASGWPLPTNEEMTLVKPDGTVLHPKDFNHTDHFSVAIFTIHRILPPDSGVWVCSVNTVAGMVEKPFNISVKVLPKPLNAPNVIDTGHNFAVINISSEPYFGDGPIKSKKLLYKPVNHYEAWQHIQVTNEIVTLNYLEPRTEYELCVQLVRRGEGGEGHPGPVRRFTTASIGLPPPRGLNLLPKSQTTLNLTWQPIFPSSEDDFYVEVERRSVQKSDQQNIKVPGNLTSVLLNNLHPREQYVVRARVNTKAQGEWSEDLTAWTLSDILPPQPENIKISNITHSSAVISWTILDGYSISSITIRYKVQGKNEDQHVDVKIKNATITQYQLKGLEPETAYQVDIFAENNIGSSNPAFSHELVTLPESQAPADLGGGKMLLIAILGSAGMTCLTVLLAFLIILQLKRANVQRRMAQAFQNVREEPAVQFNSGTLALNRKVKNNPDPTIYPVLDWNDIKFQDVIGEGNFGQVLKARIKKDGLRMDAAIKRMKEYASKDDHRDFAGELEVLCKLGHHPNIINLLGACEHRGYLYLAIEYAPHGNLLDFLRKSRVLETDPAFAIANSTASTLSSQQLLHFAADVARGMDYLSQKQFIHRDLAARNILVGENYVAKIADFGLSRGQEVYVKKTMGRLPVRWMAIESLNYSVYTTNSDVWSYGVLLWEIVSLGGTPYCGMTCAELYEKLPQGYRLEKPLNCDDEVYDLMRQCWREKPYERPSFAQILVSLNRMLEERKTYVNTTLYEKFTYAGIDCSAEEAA

[4] = molecular target: T2, Beta-adrenergic receptor kinase 1 (Homo sapiens) (UniProt P25098); experiment: Inhibition of human recombinant BARK1 at 40 nM related to control ULK1
T2 sequence (whole entry): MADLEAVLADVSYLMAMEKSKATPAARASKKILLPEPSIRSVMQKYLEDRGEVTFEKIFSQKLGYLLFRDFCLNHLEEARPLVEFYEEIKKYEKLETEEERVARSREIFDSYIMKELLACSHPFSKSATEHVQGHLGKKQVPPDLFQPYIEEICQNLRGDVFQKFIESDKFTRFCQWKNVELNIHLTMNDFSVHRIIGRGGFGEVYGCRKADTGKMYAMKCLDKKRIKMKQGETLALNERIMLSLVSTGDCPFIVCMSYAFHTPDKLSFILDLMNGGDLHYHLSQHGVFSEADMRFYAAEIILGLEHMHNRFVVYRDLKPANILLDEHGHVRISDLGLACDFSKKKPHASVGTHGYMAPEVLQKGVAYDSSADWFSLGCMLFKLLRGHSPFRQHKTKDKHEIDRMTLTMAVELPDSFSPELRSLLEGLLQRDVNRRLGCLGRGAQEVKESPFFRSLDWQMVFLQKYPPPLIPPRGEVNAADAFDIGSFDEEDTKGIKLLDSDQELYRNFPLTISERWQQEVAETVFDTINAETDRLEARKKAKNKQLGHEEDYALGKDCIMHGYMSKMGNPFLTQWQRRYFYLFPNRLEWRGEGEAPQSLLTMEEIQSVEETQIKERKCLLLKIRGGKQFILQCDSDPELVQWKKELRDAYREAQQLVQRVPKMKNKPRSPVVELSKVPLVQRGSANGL
Method in brief: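 Radiometric activity assays in a panel of 327 human recombinant kinases, each run in duplicate at one inhibitor concentration. Activity remaining is expressed as percent of vehicle control, and percent inhibition is calculated as 100% minus percent activity remaining.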

[5] = molecular target: Insulin-like growth factor 1 receptor (Homo sapiens) (UniProt P08069); experiment: Inhibition of human recombinant IGF1R at 40 nM in presence of ATP by radiometric assay relative to control
Sequence of Insulin-like growth factor 1 receptor (Homo sapiens) (P08069 31-736 limits assumed): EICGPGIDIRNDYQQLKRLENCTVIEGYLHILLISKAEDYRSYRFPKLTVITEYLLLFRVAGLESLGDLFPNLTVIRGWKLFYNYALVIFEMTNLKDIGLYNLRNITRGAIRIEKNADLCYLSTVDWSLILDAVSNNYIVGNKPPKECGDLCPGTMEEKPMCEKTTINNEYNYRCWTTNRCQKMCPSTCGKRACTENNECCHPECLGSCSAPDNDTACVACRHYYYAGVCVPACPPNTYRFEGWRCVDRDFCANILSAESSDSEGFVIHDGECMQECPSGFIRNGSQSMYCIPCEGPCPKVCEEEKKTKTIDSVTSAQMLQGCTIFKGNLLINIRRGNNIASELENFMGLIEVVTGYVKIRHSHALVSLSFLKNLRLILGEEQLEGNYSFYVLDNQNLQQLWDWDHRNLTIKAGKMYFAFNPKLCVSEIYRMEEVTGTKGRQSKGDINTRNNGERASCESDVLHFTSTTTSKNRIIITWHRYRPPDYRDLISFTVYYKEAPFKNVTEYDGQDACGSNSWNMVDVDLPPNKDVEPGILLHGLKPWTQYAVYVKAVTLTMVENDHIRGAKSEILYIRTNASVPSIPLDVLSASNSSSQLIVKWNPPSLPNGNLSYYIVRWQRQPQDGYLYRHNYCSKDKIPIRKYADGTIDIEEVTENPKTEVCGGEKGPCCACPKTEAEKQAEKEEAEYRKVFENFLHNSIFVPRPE
Sequence of Insulin-like growth factor 1 receptor (Homo sapiens) (P08069 741-1367 limits assumed): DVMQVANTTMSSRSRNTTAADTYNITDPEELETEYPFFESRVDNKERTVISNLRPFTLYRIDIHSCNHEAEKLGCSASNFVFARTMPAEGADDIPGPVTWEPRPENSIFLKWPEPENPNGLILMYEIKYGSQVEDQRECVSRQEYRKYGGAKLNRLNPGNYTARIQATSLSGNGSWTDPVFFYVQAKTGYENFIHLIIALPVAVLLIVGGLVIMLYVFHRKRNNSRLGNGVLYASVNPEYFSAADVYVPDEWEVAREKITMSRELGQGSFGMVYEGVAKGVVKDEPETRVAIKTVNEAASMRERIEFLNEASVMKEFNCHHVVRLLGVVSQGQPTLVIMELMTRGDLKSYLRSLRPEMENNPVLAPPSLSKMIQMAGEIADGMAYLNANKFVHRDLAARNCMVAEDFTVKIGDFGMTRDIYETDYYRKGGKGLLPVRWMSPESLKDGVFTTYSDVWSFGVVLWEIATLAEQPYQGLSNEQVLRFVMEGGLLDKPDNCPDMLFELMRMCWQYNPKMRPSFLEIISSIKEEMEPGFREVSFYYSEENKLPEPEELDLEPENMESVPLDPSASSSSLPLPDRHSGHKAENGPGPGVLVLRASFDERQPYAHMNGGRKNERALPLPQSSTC

[6] = molecular target: T3, Serine/threonine-protein kinase DCLK2 (Homo sapiens) (UniProt Q8N568); experiment: Inhibition of human recombinant DCAMKL2 at 40 nM in presence of ATP by radiometric assay relative to control
T3 sequence (whole entry): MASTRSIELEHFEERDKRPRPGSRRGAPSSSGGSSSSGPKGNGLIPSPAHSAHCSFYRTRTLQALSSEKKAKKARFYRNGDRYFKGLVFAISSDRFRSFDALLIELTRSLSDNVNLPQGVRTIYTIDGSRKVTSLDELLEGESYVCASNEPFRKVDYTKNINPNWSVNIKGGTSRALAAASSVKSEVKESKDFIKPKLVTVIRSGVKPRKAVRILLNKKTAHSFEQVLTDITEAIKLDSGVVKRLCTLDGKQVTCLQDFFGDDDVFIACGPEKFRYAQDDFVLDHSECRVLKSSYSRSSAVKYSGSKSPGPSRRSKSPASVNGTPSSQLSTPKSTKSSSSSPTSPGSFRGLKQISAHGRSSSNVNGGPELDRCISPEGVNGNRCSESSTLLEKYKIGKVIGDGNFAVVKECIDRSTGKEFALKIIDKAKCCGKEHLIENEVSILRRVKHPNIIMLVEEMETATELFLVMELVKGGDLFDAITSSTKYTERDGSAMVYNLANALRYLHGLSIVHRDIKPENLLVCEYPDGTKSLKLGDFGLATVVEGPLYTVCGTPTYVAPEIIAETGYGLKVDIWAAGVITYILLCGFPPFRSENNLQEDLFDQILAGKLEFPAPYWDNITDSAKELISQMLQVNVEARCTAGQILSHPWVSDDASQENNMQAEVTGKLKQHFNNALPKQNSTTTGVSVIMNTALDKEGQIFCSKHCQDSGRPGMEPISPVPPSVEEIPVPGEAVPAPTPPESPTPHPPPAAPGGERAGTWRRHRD

Sequence of Cyclin-dependent kinase 12 (Homo sapiens) (Q9NYV4 whole entry, looked up): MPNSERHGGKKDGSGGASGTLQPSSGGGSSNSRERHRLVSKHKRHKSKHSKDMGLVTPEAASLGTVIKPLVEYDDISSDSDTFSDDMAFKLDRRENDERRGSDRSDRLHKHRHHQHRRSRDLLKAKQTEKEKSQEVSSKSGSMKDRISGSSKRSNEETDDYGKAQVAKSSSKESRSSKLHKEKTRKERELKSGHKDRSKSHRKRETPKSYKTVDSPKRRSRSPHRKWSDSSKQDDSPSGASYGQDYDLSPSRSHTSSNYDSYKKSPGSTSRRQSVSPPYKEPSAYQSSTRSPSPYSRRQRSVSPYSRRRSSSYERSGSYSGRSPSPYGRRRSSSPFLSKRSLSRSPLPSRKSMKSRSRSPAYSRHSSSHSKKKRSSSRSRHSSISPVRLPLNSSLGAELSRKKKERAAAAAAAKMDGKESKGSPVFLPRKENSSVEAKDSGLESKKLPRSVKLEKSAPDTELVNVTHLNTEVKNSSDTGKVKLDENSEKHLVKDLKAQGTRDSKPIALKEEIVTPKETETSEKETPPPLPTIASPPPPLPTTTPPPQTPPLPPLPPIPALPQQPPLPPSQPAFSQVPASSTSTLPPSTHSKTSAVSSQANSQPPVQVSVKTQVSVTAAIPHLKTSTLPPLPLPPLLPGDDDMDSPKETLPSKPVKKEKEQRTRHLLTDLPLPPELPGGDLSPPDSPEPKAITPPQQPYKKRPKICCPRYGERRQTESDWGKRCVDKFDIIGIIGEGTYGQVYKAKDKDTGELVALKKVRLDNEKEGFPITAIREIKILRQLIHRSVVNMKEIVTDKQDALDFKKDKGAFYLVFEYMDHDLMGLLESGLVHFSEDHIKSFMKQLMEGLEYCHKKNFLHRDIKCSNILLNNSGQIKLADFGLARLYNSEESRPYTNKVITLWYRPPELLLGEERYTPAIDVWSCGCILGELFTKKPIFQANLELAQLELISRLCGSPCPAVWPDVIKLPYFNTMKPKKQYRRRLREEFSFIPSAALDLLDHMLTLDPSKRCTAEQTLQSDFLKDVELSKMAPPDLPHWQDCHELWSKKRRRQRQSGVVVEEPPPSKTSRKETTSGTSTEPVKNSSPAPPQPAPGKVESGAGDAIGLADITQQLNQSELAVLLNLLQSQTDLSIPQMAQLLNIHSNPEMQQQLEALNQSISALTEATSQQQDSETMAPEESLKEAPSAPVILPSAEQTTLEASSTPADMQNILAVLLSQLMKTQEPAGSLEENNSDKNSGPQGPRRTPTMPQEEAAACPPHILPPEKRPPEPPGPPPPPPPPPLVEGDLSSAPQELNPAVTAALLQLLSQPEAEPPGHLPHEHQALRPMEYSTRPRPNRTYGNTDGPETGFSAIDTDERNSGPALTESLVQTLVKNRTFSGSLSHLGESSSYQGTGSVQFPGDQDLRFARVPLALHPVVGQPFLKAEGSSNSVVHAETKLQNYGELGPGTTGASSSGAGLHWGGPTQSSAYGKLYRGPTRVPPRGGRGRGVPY

fold change (FC) [1]	fold change (FC) [2]	inhibition [3]	fold change (FC) [4]	inhibition [5]	inhibition [6]	SMILES
0.05						CC(C)[C@H](NC(=O)c1cc(-c2cnn3cc(-c4ccc(OCCN5CCCCC5)cc4)cnc23)cs1)C(F)(F)F
	0	0%	0.04	0%	0%	O=C(N[C@@H](C1CC1)C(F)(F)F)c1cc(-c2cnn3cc(-c4ccc(F)cc4)cnc23)cs1
